Assay results as given in ChEMBL document CHEMBL1153578, “Synthesis and evaluation of anti-tumor activities of N4 fatty acyl amino acid derivatives of 1-beta-arabinofuranosylcytosine” (Eur J Med Chem, 2009).

How the values were obtained:
CCRF S-180 [1] = assay: Antitumor activity against mouse S180 cells xenografted in ip dosed Kunming mouse assessed as tumor growth inhibition after 7 days; format: functional
How it was run: (§1)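 Kunming mice received 0.2 mL of S180 cells (passaged in mouse abdomen, harvested day 8, 2.0 × 10⁷/mL) and were randomized into groups of 10. Compounds were given at 7.8 mmol/L in 0.5% CMC-Na (solution or suspension), 0.2 mL i.p. daily for 7 days. Mice were then sacrificed and tumors weighed. Inhibition = (mean control weight − mean treated weight)/mean control weight × 100%.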

HeLa = assay: Cytotoxicity against human HeLa cells after 48 hrs by MTT assay; format: functional, cell-based
How it was run: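 HeLa cells were grown in DMEM with 10% FBS and penicillin/streptomycin, seeded at 5 × 10⁴/mL, and treated with 0.5, 1.0, 5.0, 10 and 50 of compound in PBS with 4% DMSO, in triplicate. MTT (5 mg/mL) was added for 4 h at 37 °C without centrifugation, then supernatant removed and formazan dissolved in DMSO. Read at 570 nm (reference 630 nm) with survival normalized to medium-blanked control; IC50 = concentration causing 50% cell death.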

HL-60 = assay: Cytotoxicity against human HL60 cells after 48 hrs by MTT assay; format: functional, cell-based; settings: HL-60, 48 h
How it was run: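 HL-60 cells were grown in RPMI 1640 with 10% FBS and penicillin/streptomycin, seeded at 5 × 10⁴/mL, and exposed to 5 concentrations (0.01–1.00) in PBS with 4% DMSO, in triplicate. MTT was added at 5 mg/mL for 4 h at 37 °C. Plates were centrifuged (1000 r/min, 10 min), supernatant discarded, and crystals dissolved in DMSO. Read at OD 570/630 nm, blank-corrected against control; IC50 = concentration giving 50% cell death.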

[2] = Lipophilicity, log P of the compound; format: physicochemical; settings: octanol/water
CCRF S-180 [3] = assay: Antitumor activity against mouse S180 cells xenografted in ip dosed Kunming mouse assessed as tumor weight after 7 days; format: functional; how it was run: as §1

`CCCCCCCCCCCCCCCCCC(=O)N[C@@H](CCCNC(=N)N)C(=O)Nc1ccn([C@H]2O[C@@H](CO)[C@H](O)[C@H]2O)c(=O)n1` showed a TGI (CCRF S-180 [1]) of 8.1%, an IC50 (HeLa) of 12.1 µM and an IC50 (HL-60) of 1.7 µM. For the same compound, the logP [2] was 0.61 and the Activity (CCRF S-180 [3]) was 1.168 g.

`CCCCCCCCCCCCCCCCCC(=O)N[C@@H](CCSC)C(=O)Nc1ccn([C@H]2O[C@@H](CO)[C@H](O)[C@H]2O)c(=O)n1` gave a TGI (CCRF S-180 [1]) of 65.5%, an IC50 (HeLa) of 9 µM and an IC50 (HL-60) of 0.803 µM. The logP [2] was 1.09 and the Activity (CCRF S-180 [3]) was 0.438 g.

In the case of `CCCCCCCCCCCCCC(=O)N[C@@H](Cc1ccc(O)cc1)C(=O)Nc1ccn([C@H]2O[C@@H](CO)[C@H](O)[C@H]2O)c(=O)n1`, the TGI (CCRF S-180 [1]) is reported as 11.4%, the IC50 (HeLa) is reported as 39.1 µM and the IC50 (HL-60) is reported as 1.71 µM. It also gave a logP [2] of 0.9 and an Activity (CCRF S-180 [3]) of 1.125 g.

For `CCCCCCCCCCCCCCCCCC(=O)N[C@@H](CCC(=O)O)C(=O)Nc1ccn([C@H]2O[C@@H](CO)[C@H](O)[C@H]2O)c(=O)n1`, the TGI (CCRF S-180 [1]) was 12.9%, the IC50 (HeLa) was 19 µM and the IC50 (HL-60) was 1.14 µM. For the same compound, the logP [2] was 0.5 and the Activity (CCRF S-180 [3]) was 1.106 g.

`CCCCCCCCCCCCCC(=O)N[C@@H](CCCNC(=N)N)C(=O)Nc1ccn([C@H]2O[C@@H](CO)[C@H](O)[C@H]2O)c(=O)n1` gave a TGI (CCRF S-180 [1]) of 39.2%, an IC50 (HeLa) of 32 µM and an IC50 (HL-60) of 0.405 µM. The logP [2] was 0.45 and the Activity (CCRF S-180 [3]) was 0.773 g.

`CCCCCCCCCC(=O)N[C@@H](CCSC)C(=O)Nc1ccn([C@H]2O[C@@H](CO)[C@H](O)[C@H]2O)c(=O)n1` gave a TGI (CCRF S-180 [1]) of 25.6%, an IC50 (HeLa) of 3 µM and an IC50 (HL-60) of 0.28 µM. It also gave a logP [2] of 0.68 and an Activity (CCRF S-180 [3]) of 0.944 g.

With `CCCCCCCCCCCCCCCCCC(=O)N[C@H](C(=O)Nc1ccn([C@H]2O[C@@H](CO)[C@H](O)[C@H]2O)c(=O)n1)C(C)C` the TGI (CCRF S-180 [1]) was 58.9%, the IC50 (HeLa) was 13 µM and the IC50 (HL-60) was 31.9 µM. It also gave a logP [2] of 0.91 and an Activity (CCRF S-180 [3]) of 0.523 g.

Compound `CCCCCCCCCC(=O)N[C@H](C(=O)Nc1ccn([C@H]2O[C@@H](CO)[C@H](O)[C@H]2O)c(=O)n1)C(C)C` has a TGI (CCRF S-180 [1]) of 7%, an IC50 (HeLa) of 4.99 µM and an IC50 (HL-60) of 2.04 µM. It also gave a logP [2] of 0.78 and an Activity (CCRF S-180 [3]) of 1.181 g.

Compound `CCCCCCCCCC(=O)N[C@@H](CCCNC(=N)N)C(=O)Nc1ccn([C@H]2O[C@@H](CO)[C@H](O)[C@H]2O)c(=O)n1` has a TGI (CCRF S-180 [1]) of 15.7%, an IC50 (HeLa) of 6 µM and an IC50 (HL-60) of 0.584 µM. It also gave a logP [2] of 0.76 and an Activity (CCRF S-180 [3]) of 1.071 g.

For `CCCCCCCCCC(=O)N[C@@H](Cc1ccc(O)cc1)C(=O)Nc1ccn([C@H]2O[C@@H](CO)[C@H](O)[C@H]2O)c(=O)n1`, the TGI (CCRF S-180 [1]) was 19.1%, the IC50 (HeLa) was 1 µM and the IC50 (HL-60) was 2.98 µM. It also gave a logP [2] of 0.81 and an Activity (CCRF S-180 [3]) of 1.028 g.

With `CCCCCCCCCCCCCCCCCC(=O)N[C@@H](Cc1ccc(O)cc1)C(=O)Nc1ccn([C@H]2O[C@@H](CO)[C@H](O)[C@H]2O)c(=O)n1` the TGI (CCRF S-180 [1]) was 16.5%, the IC50 (HeLa) was 10 µM and the IC50 (HL-60) was 1.15 µM. It also gave a logP [2] of 0.97 and an Activity (CCRF S-180 [3]) of 1.06 g.

`CCCCCCCCCCCCCC(=O)N[C@@H](CCSC)C(=O)Nc1ccn([C@H]2O[C@@H](CO)[C@H](O)[C@H]2O)c(=O)n1` gave a TGI (CCRF S-180 [1]) of 37.6%, an IC50 (HeLa) of 8.02 µM and an IC50 (HL-60) of 0.272 µM. It also gave a logP [2] of 0.88 and an Activity (CCRF S-180 [3]) of 0.793 g.

Work on `CCCCCCCCCCCCCC(=O)N[C@@H](CCC(=O)O)C(=O)Nc1ccn([C@H]2O[C@@H](CO)[C@H](O)[C@H]2O)c(=O)n1` yielded a TGI (CCRF S-180 [1]) of 24.6%, an IC50 (HeLa) of 41 µM and an IC50 (HL-60) of 0.502 µM. For the same compound, the logP [2] was 0.25 and the Activity (CCRF S-180 [3]) was 0.958 g.

Work on `CCCCCCCCCCCCCC(=O)N[C@H](C(=O)Nc1ccn([C@H]2O[C@@H](CO)[C@H](O)[C@H]2O)c(=O)n1)C(C)C` yielded a TGI (CCRF S-180 [1]) of 8.4%, an IC50 (HeLa) of 26 µM and an IC50 (HL-60) of 32.3 µM. It also gave a logP [2] of 0.9 and an Activity (CCRF S-180 [3]) of 1.163 g.

In the case of `CCCCCCCCCC(=O)N[C@@H](CCC(=O)O)C(=O)Nc1ccn([C@H]2O[C@@H](CO)[C@H](O)[C@H]2O)c(=O)n1`, the TGI (CCRF S-180 [1]) is reported as 15.6%, the IC50 (HeLa) is reported as 5 µM and the IC50 (HL-60) is reported as 1.86 µM. The logP [2] was -0.28 and the Activity (CCRF S-180 [3]) was 1.072 g.

`Nc1ccn([C@@H]2O[C@H](CO)[C@@H](O)[C@@H]2O)c(=O)n1` [CYTARABINE] showed an IC50 (HeLa) of 464 µM and an IC50 (HL-60) of 0.118 µM.
